Data reported in ChEMBL document CHEMBL1250446, “Novel targets for Huntington's disease in an mTOR-independent autophagy pathway” (Nat Chem Biol, 2008).
Active and inactive are the calls of the source. The calls are words filed in the database; no cut-off is given here. Residues, ends and D or L forms follow the SMILES beside them.

Columns and labels:
[1] = test system: PC-12; experiment: Induction of autophagy in rat stable inducible PC12 cells assessed as increase in LC3-2 level at 500 uM after 24 hrs by immunoblotting analysis; type: functional, cell-based
Method in brief: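 Stable inducible PC12 cells exposed 24 h; endogenous LC3-II measured by anti-LC3 immunoblotting, with densitometry relative to actin.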

[2] = test system: PC-12; experiment: Induction of autophagy in rat stable inducible PC12 cells expressing A53T alpha-synuclein assessed as A53T alpha-synuclein clearance at 500 uM after 24 hrs by densitometric analysis; type: functional, cell-based
Method in brief: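 Inducible PC12 A53T α-synuclein (HA) cells induced with 1 μg/ml doxycycline for 48 h. Doxycycline then removed for 24 h with compound or DMSO. Remaining protein measured by anti-HA immunoblot, densitometry relative to actin.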

[3] = species: Danio rerio; experiment: Protection of neurodegeneration in zebrafish Huntington's disease model expressing EGFP-tagged huntingtin exon with EGFP-HDQ71 in rod photoreceptor assessed as induction of rhodopsin expression at 100 uM; type: functional, organism-based
Method in brief: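 Zebrafish larvae dosed 3–9 d.p.f. in E3 medium (daily refresh, dark-reared), lysed in 80% RIPA/100 mM DTT with protease inhibitor for 1 h on ice. Proteins run on 10% SDS-PAGE and blotted with anti-rhodopsin (Zpr3, 1:1000), anti-Zpr1 and anti-EGFP; ECL detection.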

[4] = species: Danio rerio; experiment: Protection of neurodegeneration in zebrafish Huntington's disease model expressing EGFP-tagged huntingtin exon with EGFP-HDQ71 in rod photoreceptor assessed as decrease in […] aggregation at 100 uM; type: functional, organism-based
Method in brief: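 Transgenic zebrafish embryos kept in 0.1 mM PTU from 1 to 3 d.p.f. and screened by EGFP, then dark-reared 3–9 d.p.f. in compound in E3 medium (pH 7.2), refreshed daily. Fixed in 4% PFA, cryosectioned at 12 μm; aggregates counted over 96 μm of central eye. Mean of 10 fish; ANOVA with Dunnett test.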

[5] = test system: PC-12; experiment: Induction of autophagy in rat stable inducible PC12 cells expressing A53T alpha-synuclein assessed as inhibition of PACAP-retarded A53T alpha-synuclein clearance at 500 uM after 24 hrs by densitometric analysis; type: functional, cell-based
Method in brief: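 Inducible PC12 A53T α-synuclein line (doxycycline 1 μg/ml 48 h, then 24 h off-induction) treated 24 h with 100 nM PACAP with or without compound. Clearance measured by anti-HA immunoblot, densitometry relative to actin.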

[6] = test system: SK-N-SH; experiment: Induction of autophagy in human SK-N-SH cells expressing EGFP-HDQ74 assessed as reduction in EGFP-HDQ74 aggregation at 500 uM after 48 hrs by densitometric analysis; type: functional, cell-based
[7] = test system: COS-7; experiment: Induction of autophagy in african green monkey COS7 cells expressing EGFP-HDQ74/m-calpain assessed as decrease in EGFP-HDQ74 aggregation at 500 uM after 48 hrs; type: functional, cell-based; details: Chlorocebus aethiops
[8] = test system: SK-N-SH; experiment: Induction of autophagy in human SK-N-SH cells expressing EGFP-HDQ74/m-calpain assessed as inhibition of EGFP-HDQ74 aggregation at 1 uM after 48 hrs; type: functional, cell-based
[9] = test system: SK-N-MC; experiment: Induction of autophagy in Atg positive human SK-N-MC cells expressing EGFP-HDQ74 at 1 uM after 48 hrs; type: functional, cell-based
[10] = test system: Drosophila; experiment: Protection of neurodegeneration in Drosophila Huntington's disease model assessed as induction autophagy at 2.5 mM; type: functional, organism-based
Method in brief: (§1)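 Progeny reared on instant food with drug (from 0.5 M DMSO stock) or DMSO, at 25°C, 70% humidity, 12 h light/dark. Photoreceptors scored by pseudopupil technique 2 days after eclosion; paired t-test on experiment averages.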

[11] = species: Danio rerio; experiment: Protection of neurodegeneration in zebrafish Huntington's disease model expressing EGFP-tagged huntingtin exon with EGFP-HDQ71 in rod photoreceptor assessed as induction of rhodopsin expression at 3 uM; type: functional, organism-based
Method in brief: (§2)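 Zebrafish larvae dark-reared 3–9 d.p.f. with drug in E3, refreshed daily, then lysed in RIPA/DTT. Western blot with anti-rhodopsin (Zpr3, 1:1000), anti-Zpr1 and anti-EGFP antibodies; ECL detection.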

[12] = species: Danio rerio; experiment: Protection of neurodegeneration in zebrafish Huntington's disease model expressing EGFP-tagged huntingtin exon with EGFP-HDQ71 in rod photoreceptor assessed as decrease in […] aggregation at 3 uM; type: functional, organism-based
Method in brief: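 Transgenic zebrafish larvae raised in PTU to 3 d.p.f., then dark-reared 3–9 d.p.f. with drug in E3 medium (pH 7.2), refreshed daily. Fixed fish were cryosectioned at 12 μm and aggregates counted over 96 μm of the central eye. Means from 10 fish per group; ANOVA with Dunnett's test.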

[13] = test system: SK-N-SH (Homo sapiens); experiment: Induction of autophagy in human SK-N-SH cells assessed as increase in LC3-2 level at 0.33 uM after 24 hrs by immunoblotting analysis
[14] = species: Mus musculus; experiment: Induction of autophagy in Atg deficient mouse […] expressing EGFP-HDQ74 at 1 uM after 48 hrs; type: functional
[15] = test system: Drosophila; experiment: Protection of neurodegeneration in Drosophila Huntington's disease model assessed as induction autophagy at 1.25 mM; type: functional, organism-based; method in brief: as §1
[16] = test system: SK-N-SH (Homo sapiens); experiment: Induction of autophagy in human SK-N-SH cells expressing EGFP-HDQ74 assessed as reduction in EGFP-HDQ74 aggregation at 1 uM after 48 hrs by densitometric analysis
[17] = species: Danio rerio; experiment: Protection of neurodegeneration in zebrafish Huntington's disease model expressing EGFP-tagged huntingtin exon with EGFP-HDQ71 in rod photoreceptor assessed as decrease in […] aggregation at 3 uM
[18] = species: Danio rerio; experiment: Protection of neurodegeneration in zebrafish Huntington's disease model expressing EGFP-tagged huntingtin exon with EGFP-HDQ71 in rod photoreceptor assessed as loss of rhodopsin expression at 3 uM
[19] = test system: SK-N-SH; experiment: Induction of autophagy in human SK-N-SH cells expressing EGFP-HDQ74 assessed as inhibition of Bay K8644-induced EGFP-HDQ74 aggregation at 1 uM after 48 hrs; type: functional, cell-based
Method in brief: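 SK-N-SH cells transfected with EGFP-HDQ74 (LipofectAMINE PLUS, 4 h), then exposed alongside 1 μM (±)-Bay K8644. Proportion of EGFP-positive cells with aggregates scored at 48 h post-transfection by a blinded observer.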

[20] = test system: HeLa; experiment: Induction of autophagy in human HeLa cells expressing EGFP-LC3 assessed as increase in LC3-2 level at 50 uM in presence of 400 nM bafilomycin A1; type: functional, cell-based
[21] = test system: COS-7; experiment: Induction of autophagy in african green monkey COS7 cells assessed as increase in autophagosome at 50 uM after 24 hrs by electron microscopy; type: functional, cell-based; details: Chlorocebus aethiops
Method in brief: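 COS-7 cells exposed 24 h, fixed, and examined by electron microscopy. Early and late autophagosome-like structures were counted per 50 cell profiles. Student's t-test; error bars are standard error of the mean.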

[22] = test system: PC-12; experiment: Induction of autophagy in differentiated rat stable inducible PC12 cells expressing EGFP-HDQ74 assessed as EGFP-HDQ74 clearance at 10 uM after 96 hrs by calpain activation assay; type: functional, cell-based
[23] = test system: COS-7; experiment: Induction of autophagy in african green monkey COS7 cells expressing EGFP-LC3 assessed as increase in EGFP-LC3 vesicle at 50 uM after 24 hrs; type: functional, cell-based; details: Chlorocebus aethiops
[24] = test system: COS-7; experiment: Induction of autophagy in african green monkey COS7 cells expressing EGFP-HDQ74 assessed as inhibition of PLC-epsilon overexpression-induced EGFP-HDQ74 aggregation at 50 uM after 48 hrs; type: functional, cell-based; details: Chlorocebus aethiops
[25] = test system: PC-12; experiment: Induction of autophagy in undifferentiated rat stable inducible PC12 cells expressing A53T alpha-synuclein assessed as A53T alpha-synuclein clearance at 10 uM after 96 hrs by calpain activation assay; type: functional, cell-based
[26] = test system: PC-12; experiment: Induction of autophagy in undifferentiated rat stable inducible PC12 cells expressing EGFP-HDQ74 assessed as EGFP-HDQ74 clearance at 10 uM after 96 hrs by calpain activation assay; type: functional, cell-based
[27] = test system: PC-12; experiment: Induction of autophagy in differentiated rat stable inducible PC12 cells expressing A53T alpha-synuclein assessed as A53T alpha-synuclein clearance at 10 uM after 96 hrs by calpain activation assay; type: functional, cell-based
[28] = test system: COS-7; experiment: Induction of autophagy in african green monkey COS7 cells expressing EGFP-HDQ74/rheb assessed as reduction in EGFP-HDQ74 aggregation at 50 uM after 48 hrs; type: functional, cell-based; details: Chlorocebus aethiops
[29] = test system: COS-7; experiment: Induction of autophagy in african green monkey COS7 cells expressing EGFP-HDQ74/rheb assessed as reduction in EGFP-HDQ74 aggregation at 0.2 uM after 2 hrs; type: functional, cell-based; details: Chlorocebus aethiops
[30] = test system: COS-7; experiment: Induction of autophagy in african green monkey COS7 cells expressing EGFP-LC3 assessed as increase in EGFP-LC3 vesicle at 0.2 uM after 2 hrs; type: functional, cell-based; details: Chlorocebus aethiops
Method in brief: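 COS-7 transfected 4 h with EGFP-LC3, then exposed 2 h together with 2.5 μM thapsigargin. Each EGFP-positive cell was scored positive if it had >5 EGFP-LC3 vesicles. Blinded fluorescence microscopy; triplicate, at least twice.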

[31] = test system: SK-N-MC; experiment: Cytotoxicity against human SK-N-MC cells expressing EGFP-HDQ74 at 1 uM after 48 hrs; type: cell-based
[32] = test system: COS-7; experiment: Induction of autophagy in african green monkey COS7 cells expressing PLC-epsilon assessed as calpain activation at 2.5 uM after 30 mins by immunoblotting analysis; type: functional, cell-based; details: Chlorocebus aethiops
Method in brief: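 Calpain activation in COS-7 after 30 min exposure, alongside 2.5 μM thapsigargin where applied; immunoblot of the active calpain small subunit.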

[33] = test system: SK-N-SH; experiment: Induction of autophagy in human SK-N-SH cells assessed as inhibition of Bay K8644-induced calpain activation; type: functional, cell-based
Method in brief: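 SK-N-SH cells pretreated 15 min, then given 1 μM (±)-Bay K8644 for 4 h. The active calpain small subunit was detected by immunoblot.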

[34] = species: Danio rerio; experiment: Protection of neurodegeneration in zebrafish Huntington's disease model expressing EGFP-tagged huntingtin exon with EGFP-HDQ71 in rod photoreceptor assessed as induction of rhodopsin expression at 1 uM; type: functional, organism-based; method in brief: as §2
[35] = test system: COS-7; experiment: Induction of autophagy in african green monkey COS7 cells assessed as increase in LC3-2 vesicle at 50 uM after 24 hrs by immunofluorescence assay; type: functional, cell-based; details: Chlorocebus aethiops
Method in brief: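 Fixed COS-7 cells, after 24 h exposure, immunostained for LC3 with an anti-LC3 primary and Alexa-conjugated secondary; confocal imaging of LC3-positive vesicles.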

**Q.** What does the source list for `C[C@H]1O[C@@H](n2cnc3c(N)ncnc32)C[C@@H]1O`?
**A.** Activity [1]: Active; Activity [2]: Active; Activity [3]: Active; Activity [4]: Active; Activity [5]: Active; Activity [6]: Active; Activity [7]: Active

**Q.** What does the source list for `COc1ccc(CCN(C)CCCC(C#N)(c2ccc(OC)c(OC)c2)C(C)C)cc1OC` (stereo not given)?
**A.** Activity [8]: inactive; Activity [9]: Active; Activity [10]: Active; Activity [11]: Active; Activity [12]: Active; Activity [13]: Active; Activity [14]: inactive; Activity [15]: Active; Activity [16]: Active; Activity [17]: Active; Activity [18]: inactive; Activity [19]: Active

**Q.** For `CCCC[C@@H](C=O)NC(=O)[C@H](CC(C)C)NC(=O)OCc1ccccc1`, which Activity [20] is on record?
**A.** Active

**Q.** And the Activity [21]?
**A.** Active

**Q.** And the Activity [22]?
**A.** Active

**Q.** What about the Activity [23] of the same compound?
**A.** Active

**Q.** And the Activity [24]?
**A.** Active

**Q.** And the Activity [25]?
**A.** Active

**Q.** What about the Activity [26] of the same compound?
**A.** Active

**Q.** And the Activity [27]?
**A.** Active

**Q.** And the Activity [28]?
**A.** Active

**Q.** For `CO[C@H]1C[C@@H]2CC[C@@H](C)[C@@](O)(O2)C(=O)C(=O)N2CCCC[C@H]2C(=O)O[C@H]([C@H](C)C[C@@H]2CC[C@@H](O)[C@H](OC)C2)CC(=O)[C@H](C)/C=C(\C)[C@@H](O)[C@@H](OC)C(=O)[C@H](C)C[C@H](C)/C=C/C=C/C=C/1C`, which Activity [29] is on record?
**A.** Active

**Q.** What about the Activity [30] of the same compound?
**A.** Active

**Q.** What does the source list for `COC(=O)C1=C(C)NC(C)=C([N+](=O)[O-])C1c1ccccc1C(F)(F)F` (racemic)?
**A.** Activity [31]: Toxic; Activity [9]: Active; Activity [32]: Active; Activity [11]: inactive; Activity [14]: inactive; Activity [16]: inactive; inhibition [33]: Dose-dependent effect; Activity [34]: Active

**Q.** For `CSCC[C@@H](C=O)NC(=O)[C@H](CC(C)C)NC(=O)[C@H](CC(C)C)NC(C)=O` (Ac-Leu-Leu-Met-aldehyde), which Activity [35] is on record?
**A.** Active

**Q.** What about the Activity [20] of the same compound?
**A.** Active
